Screening data (PubChem)
TMEM16A inh: blocks the mouse calcium-activated chloride channel TMEM16A | actives 1.2% (n = 310,000) | normalized B-score (activity score, 25-100; higher = stronger inhibition) at 10 µM | HEK293 TMEM16A/YFP iodide influx fluorescence, ionomycin;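 active means ratio plate-corrected score three or more library SD toward inhibition, starting fluorescence score within five deviations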;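 further: score derived from kinetic fluorescence span divided by baseline fluorescence per well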
MC4R barr agon: agonists of human melanocortin 4 receptor (MC4R) beta-arrestin | P32245 | activation, % at 8.9 µM | U2OS MC4R beta-arrestin complementation, luminescence; percent of melanotan II response, DMSO zero | AID 540308 | actives 0.98% (n = 360,000);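 active means activation above a per-plate cutoff, the mean activation of sample wells on that plate plus 3 SD, cut at about 8% in these data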
Target sequence (P32245 whole entry, looked up): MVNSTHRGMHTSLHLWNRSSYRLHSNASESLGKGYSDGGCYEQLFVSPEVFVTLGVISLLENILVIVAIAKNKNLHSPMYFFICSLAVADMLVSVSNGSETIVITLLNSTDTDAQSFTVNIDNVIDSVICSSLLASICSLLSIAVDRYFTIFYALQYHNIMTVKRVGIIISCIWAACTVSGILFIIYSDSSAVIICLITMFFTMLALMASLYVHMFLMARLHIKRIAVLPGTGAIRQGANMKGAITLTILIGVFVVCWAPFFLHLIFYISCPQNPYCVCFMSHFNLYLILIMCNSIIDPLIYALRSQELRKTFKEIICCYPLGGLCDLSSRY
Beta apoptosis: beta cell apoptosis inhibition | INS-1E cytokine-induced death, ATP luminescence, 48 h; percent of positive-control rescue, neutral wells zero | protection from apoptosis, % (no concentration beside the values) | actives 0.8% (n = 300,000);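 active means Every replicate reaches about 75%, or at least half do and their mean reaches it too, limit read from the data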;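 further: higher means more ATP so stronger rescue from cytokine killing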
MC4R antag cAMP: antagonists of human melanocortin 4 receptor (MC4R) | P32245 | MC4R-expressing cells, MTII-stimulated cAMP, LANCE TR-FRET | inhibition, % at 6.5 µM | actives 0.48% (n = 360,000) | AID 540295;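 active means inhibition above its plate's cutoff, the mean of tested wells on that plate plus 3 SD, cut at about 29% in these data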
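Assay system: U2OS cells stably expressing human melanocortin 4 receptor (MC4R) / Dosing: 6.5 µM / Timing: compound 30 min, challenge 1 h, detection 1 h / Measured by: Eu-cAMP/anti-cAMP TR-FRET, emission 671 nm / Replicates: singlicate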
TMEM16A act: activators or potentiators of mouse TMEM16A chloride channel. B-score at 10 µM. Q8BHY3. actives 0.3% (n = 340,000). HEK293 TMEM16A/YFP-H148Q/I152L, iodide quench fluorescence; hits give low values;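 active means fluorescence-ratio B-score plate-corrected deviation score at least 3 library SD below zero, with starting fluorescence score within 5 deviations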;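 further: channel opened by trigger with iodide after compound preincubation; score built on the fluorescence ratio of max minus min over baseline; more negative score means more quench and so TMEM16A activation or potentiation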
CSC inhib: blocks cancer stem cells; actives 1.1% (n = 300,000); inhibition, % at 7.5 µM; cancer stem cell-like cells viability, luminescence; in the data active means inhibition above about 75%; tested in HMLE shEcad cells
A number is an active result; . = inactive; / = not tested or not shown. Compounds with a hit are over-represented: about 3.8% of the library has one in this group of screens.

SMILES	TMEM16A inh	MC4R barr agon	Beta apoptosis	MC4R antag cAMP	TMEM16A act	CSC inhib
CC[C@H](C)/C=C(C)/C=C/c1cc2c(cn1)C(=O)[C@@](C)(OC(C)=O)C(O)=C2Cl	/	.	/	.	/	/
COc1cccc(OCCn2c(C)c(/C=N/n3cnnc3)c3ccccc32)c1	.	9.7	.	.	.	.
COc1ccc(/C=N\n2nnc3ccccc32)cc1	.	9.0	.	.	.	.
Cc1ccc(Cl)cc1N1CCN(C(=O)CSc2nnc3n2C(C)(C)Cc2ccccc2-3)CC1	100	.	94	.	.	.
COc1ccc(CC(=O)N/N=C/c2cccn2-c2ccc([N+](=O)[O-])cc2)cc1OC	.	.	.	.	-12	.
COc1cccc(NC(=O)CN(C)C(=O)C(Sc2ccccc2)c2ccccc2)c1 (stereo unspecified)	/	.	/	.	.	/
COC(=O)c1ccc(NC(=O)c2ccc3c(c2)OCO3)cc1	.	.	.	.	.	.
CCCCCCCC/C=C\CCCCCCCC(=O)NCCO	.	.	.	.	.	.
CC(C)(C)C(=O)CN1C(=O)NC(C)(Cc2ccc3c(c2)OCO3)C1=O (stereo unspecified)	.	.	.	.	.	.
COc1cc(/C=C/C(=O)c2ccc(NS(=O)(=O)c3ccc(C)cc3)cc2)ccc1OC(F)F	.	.	/	.	.	.
CCCN1CCc2c(sc(NC(=O)CCS(=O)(=O)c3ccccc3)c2C(=O)OC)C1	.	.	.	.	.	.
O=C1C=CC(O)(c2cc(=O)c3c(O)cc(O)cc3o2)C=C1	.	.	110.7	.	.	.
OC(c1cc(-c2ccc(Cl)cc2)nc2ccccc12)C1CCCCN1 (stereo unspecified)	.	.	120.9	.	.	116.3
CC(C)(C)OC(=O)C[C@@H]1C/C=C\C[C@@H](CC(=O)N(CCO)Cc2ccccc2)C(=O)NCCOC1=O	/	.	.	.	-4.82	.
CCC1(c2ccc(F)cc2)NC(=O)N(CC(=O)NCC(=O)Nc2cccc(C)c2C)C1=O (stereo unspecified)	25	.	.	.	.	/
CCN1/C(=C/C=C/c2oc3ccc(-c4ccccc4)cc3[n+]2CC)Oc2ccc(-c3ccccc3)cc21	.	.	111	.	.	116
CCc1ccc(Nc2n[n+](-c3ccccc3)c(-c3ccc(OCc4ccccc4)cc3)s2)cc1	100	.	.	.	.	.
Cc1ccc(S(=O)(=O)c2cc(C)cc(S(=O)(=O)Nc3ccc(C(=O)O)cc3)c2C)cc1	.	.	.	.	.	/
Cc1ccc(C2(c3ccc(C)cc3)CC2C(=O)Nc2ccc([N+](=O)[O-])cc2O)cc1 (stereo unspecified)	100	.	125	.	.	174
COc1ccc(C(=O)NNC2=Nc3cccc4cccc2c34)cc1	.	9.0	.	.	.	.
C=CCc1cc(Cl)ccc1OCCOCCNC(C)CC (stereo unspecified)	.	.	.	.	.	131
O=C(CSc1nnc(CNC(=O)c2cccs2)o1)Nc1ccccc1	.	.	.	.	.	.
CC(OC(=O)c1cccc(S(=O)(=O)Nc2cccc(C(F)(F)F)c2)c1)C(=O)Nc1ccc2c(c1)OCCO2 (stereo unspecified)	100	.	.	.	.	.
CC1(C)CC(=O)C2=C(C1)OC(N)=C(C#N)C2c1cc2c(cc1[N+](=O)[O-])OCO2 (stereo unspecified)	.	.	.	.	-5	.
CSc1ncc(Cl)c(C(=O)Nc2cccc(C)c2)n1	.	.	.	.	.	.
SMILES	TMEM16A inh	MC4R barr agon	Beta apoptosis	MC4R antag cAMP	TMEM16A act	CSC inhib
COc1cnc(-c2ccccn2)nc1N(C)C	.	.	81	.	.	.
COc1cc(/C=C/C(=O)OCC(=O)N2c3ccccc3NC(=O)C2(C)C)cc(OC)c1OC	/	.	.	.	.	/
CS(=O)(=O)c1ccc(NC(=O)CCN2C(=O)C3CC=CCC3C2=O)cc1 (stereo unspecified)	.	.	.	.	.	.
CCC1CCCCN1CCCNC(=O)c1ccc2c(c1)c(C)c(C)n2C (stereo unspecified)	.	.	.	.	.	.
COc1ccc(NC(=S)NNC(=O)COc2ccc(Cl)cc2Cl)cc1	.	.	.	.	.	.
C/C(=N\NC(=O)c1ccc(O)cc1)c1ccc2c(c1)Nc1ccccc1S2	25	.	.	.	.	.
CCn1c(SCC(=O)N/N=C/c2c[nH]c3ccccc23)nnc1-c1ccc(C(C)(C)C)cc1	25	.	.	.	.	.
COc1cc(C)ccc1S(=O)(=O)NC(=O)C1(C)CCN1C(=O)c1ccc(C(F)(F)F)nc1C (stereo unspecified)	/	.	/	.	/	/
